# Source: paper PMC6221991 (Structure (London, England : 1993), 2018)
# T1: human PPARα (hPPARα) (Homo sapiens, UniProt Q07869)
# T1 sequence (Q07869 239-466 limits assumed): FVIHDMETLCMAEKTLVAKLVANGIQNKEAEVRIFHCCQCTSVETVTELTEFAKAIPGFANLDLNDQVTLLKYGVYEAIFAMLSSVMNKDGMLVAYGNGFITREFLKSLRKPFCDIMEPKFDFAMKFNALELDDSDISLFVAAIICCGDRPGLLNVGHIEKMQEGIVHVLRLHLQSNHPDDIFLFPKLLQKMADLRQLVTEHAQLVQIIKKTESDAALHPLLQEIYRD
# T2: PPARγ Gal-4 (Homo sapiens, UniProt P37231)
# T2 sequence (P37231 238-503 limits assumed): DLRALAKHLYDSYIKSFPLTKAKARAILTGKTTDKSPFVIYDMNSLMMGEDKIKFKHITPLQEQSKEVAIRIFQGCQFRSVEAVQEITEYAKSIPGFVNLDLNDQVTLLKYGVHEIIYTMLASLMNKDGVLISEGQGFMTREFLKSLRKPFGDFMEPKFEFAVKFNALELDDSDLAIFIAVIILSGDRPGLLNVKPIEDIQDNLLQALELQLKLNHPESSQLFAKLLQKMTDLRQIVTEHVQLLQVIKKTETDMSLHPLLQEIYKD
# T3: hPPARδ (Homo sapiens, UniProt Q03181)
# T3 sequence (Q03181 1-441): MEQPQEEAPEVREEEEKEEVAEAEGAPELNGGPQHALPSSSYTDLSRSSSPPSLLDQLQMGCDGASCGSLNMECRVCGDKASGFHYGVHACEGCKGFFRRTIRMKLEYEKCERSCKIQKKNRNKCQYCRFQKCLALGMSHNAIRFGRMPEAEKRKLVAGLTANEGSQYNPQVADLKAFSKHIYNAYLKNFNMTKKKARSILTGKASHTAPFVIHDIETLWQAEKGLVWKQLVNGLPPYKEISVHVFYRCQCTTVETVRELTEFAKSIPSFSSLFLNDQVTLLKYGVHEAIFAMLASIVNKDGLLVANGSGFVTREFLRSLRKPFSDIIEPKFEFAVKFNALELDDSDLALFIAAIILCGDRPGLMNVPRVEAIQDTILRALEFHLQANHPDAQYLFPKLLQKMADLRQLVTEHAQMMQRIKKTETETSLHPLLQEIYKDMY
# T4: phosphorylation of PPARγ at S273 (pS273) (Homo sapiens, UniProt P37231)
# T4 sequence (P37231 1-505): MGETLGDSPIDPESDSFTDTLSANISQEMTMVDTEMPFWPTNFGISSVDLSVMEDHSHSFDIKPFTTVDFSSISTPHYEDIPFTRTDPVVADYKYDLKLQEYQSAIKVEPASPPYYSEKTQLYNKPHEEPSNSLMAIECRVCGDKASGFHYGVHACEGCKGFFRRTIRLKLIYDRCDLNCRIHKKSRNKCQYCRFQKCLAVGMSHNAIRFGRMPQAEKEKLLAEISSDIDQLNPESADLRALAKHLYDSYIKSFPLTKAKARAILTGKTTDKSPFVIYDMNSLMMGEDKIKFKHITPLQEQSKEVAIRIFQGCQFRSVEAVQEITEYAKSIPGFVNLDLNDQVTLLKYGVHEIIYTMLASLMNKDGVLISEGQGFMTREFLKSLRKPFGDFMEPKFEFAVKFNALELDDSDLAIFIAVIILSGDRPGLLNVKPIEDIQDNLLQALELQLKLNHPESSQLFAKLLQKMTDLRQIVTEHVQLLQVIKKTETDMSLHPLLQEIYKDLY
# T5: His-PPARγ (Homo sapiens, UniProt P37231)
# T5 sequence (P37231 1-505): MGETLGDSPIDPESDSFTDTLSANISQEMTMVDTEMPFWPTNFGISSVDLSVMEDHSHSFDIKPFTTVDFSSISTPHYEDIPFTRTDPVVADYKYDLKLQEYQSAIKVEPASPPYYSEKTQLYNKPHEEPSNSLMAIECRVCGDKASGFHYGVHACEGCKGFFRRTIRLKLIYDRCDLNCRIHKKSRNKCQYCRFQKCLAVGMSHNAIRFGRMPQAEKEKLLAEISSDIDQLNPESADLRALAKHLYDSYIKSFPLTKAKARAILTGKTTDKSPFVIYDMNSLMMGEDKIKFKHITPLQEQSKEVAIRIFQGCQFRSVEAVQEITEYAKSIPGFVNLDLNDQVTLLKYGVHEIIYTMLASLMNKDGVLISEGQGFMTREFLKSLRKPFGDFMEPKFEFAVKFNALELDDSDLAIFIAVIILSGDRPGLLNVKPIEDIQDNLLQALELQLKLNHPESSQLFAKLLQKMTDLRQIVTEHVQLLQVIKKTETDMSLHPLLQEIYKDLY
# T6: PPARγ LBD (human, UniProt P37231 231-505)
# T6 sequence (looked up): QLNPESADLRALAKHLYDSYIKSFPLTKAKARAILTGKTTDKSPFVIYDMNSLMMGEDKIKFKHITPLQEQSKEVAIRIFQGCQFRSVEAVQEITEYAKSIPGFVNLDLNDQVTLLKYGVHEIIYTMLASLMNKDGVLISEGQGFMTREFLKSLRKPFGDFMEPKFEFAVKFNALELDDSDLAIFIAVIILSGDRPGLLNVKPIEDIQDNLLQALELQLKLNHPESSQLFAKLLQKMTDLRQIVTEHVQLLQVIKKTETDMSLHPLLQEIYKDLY
# Legend:
# PPRE = test: full length PPRE transactivation assay; format: cell-based; conditions: for EC50 PPRE: full length PPRE assay
# 3T3-L1 cells = test: Differentiation of 3T3-L1 cells; format: cell-based, Mus musculus; conditions: for RNA-seq differential gene expression: 3T3-L1 cells, 6 days
# Summary of the method: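 Mouse 3T3-L1 embryo fibroblasts grown in DMEM with 10% heat-inactivated FBS, 2mM L-glutamine and 1% penicillin/streptomycin at 37 °C, 5% CO2. Test compound (1μM) added from the first day of differentiation; six days' incubation. Lipid droplets stained with Oil Red. Gene expression by qPCR: SYBR green, ΔΔ-Ct method normalised to Tbp. RNA-seq used stranded (dUTP) cDNA libraries. Mean ± SEM.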
# human PPARα (hPPARα) = target: T1, human PPARα (hPPARα); test: PPARα GAL-4 transactivation assay in HEK293T cells; format: cell-based
# [1] = Plasma exposure following oral administration in mice; format: in vivo, C57BL/6 mice
# PPARγ Gal-4 = target: T2, PPARγ Gal-4; test: Gal4-PPARγ-LBD cell-based transactivation assay in HEK293T cells
# hPPARδ = target: T3, hPPARδ; test: hPPARδ-Gal4 transactivation assay; format: cell-based; conditions: Figure S1A
# [2] = target: T4, phosphorylation of PPARγ at S273 (pS273); test: In vitro Cdk5 kinase assay, phosphorylation of PPARγ at S273; format: biochemical; conditions: vs DMSO only controls
# Summary of the method: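 1 μg immuno-purified WT PPARγ substrate pre-incubated with test compound for 30 min. Active Cdk5/p35 kinase then added in 25 mM Tris-HCl pH 7.5, 5 mM β-glycerophosphate, 2 mM DTT, 0.1 mM Na3VO4, 10 mM MgCl2 and 20 μM ATP, for 15 min at 30 °C. After SDS–PAGE, phospho-Ser in the K/R-S-P-K/R motif was detected with an anti-CDK-substrate antibody.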
# His-PPARγ = target: T5, His-PPARγ; test: TR-FRET NR box peptide recruitment assay; format: biochemical; conditions: FITC-labeled peptides
# [3] = target: T4, phosphorylation of PPARγ at S273 (pS273); conditions: ref Choi et al., 2010; cited from earlier work
# PPARγ LBD = target: T6, PPARγ LBD; test: cross-linking
molecule,measurement,setting,value
"CN(CCOc1ccc(CC2SC(=O)NC2=O)cc1)c1ccccn1 (centres unmarked) [Rosiglitazone, reference compound]",EC50,PPRE; read-out: EC50 PPRE,10 nM
same,RNA-seq differential gene expression,3T3-L1 cells,robust activation of a large gene set containing many known PPARγ target genes
"Cc1c(C)n(Cc2ccc(-c3ccccc3C(=O)O)cc2)c2ccc(C(=O)N[C@@H](C)c3ccc([N+](=O)[O-])cc3)cc12 [SR1664, reference compound]",EC50 PPRE,PPRE,No activity
same,EC50,human PPARα (hPPARα); read-out: EC50 PPARα GAL-4,8600 nM
same,plasma concentration,"[1]; C57BL/6 mice, oral, 40mg.kg−1, two hours after dosing",less than 1 μM
"Cc1c(C)n(Cc2ccc(C(C)(C)C(=O)O)cc2)c2ccc(C(=O)N[C@@H](C)c3cccc(C4CC4)c3)cc12 [SR11023, (S)-2-(4-((5-((1-(3-cyclopropylphenyl)ethyl)carbamoyl)-2,3-dimethyl-1H-indol-1-yl)methyl)phenyl)-2-methylpropanoic acid]",EC50,"PPARγ Gal-4; EC50 PPARγ Gal-4, HEK293T",2760 nM
same,Max.Stim. PPARγ Gal-4,PPARγ Gal-4; HEK293T,10%
same,shift of the dose response curve for rosiglitazone in the GAL4-PPARG assay,PPARγ Gal-4; data not shown,significantly right-shift the dose response curve for rosiglitazone
same,EC50 PPRE,PPRE,No activity
same,EC50 PPARα GAL-4,human PPARα (hPPARα),No activity
same,"transcriptional agonism, hPPARα-Gal4 transactivation",human PPARα (hPPARα); Figure S1A,no transcriptional agonism
same,"transcriptional agonism, hPPARδ-Gal4 transactivation",hPPARδ,no transcriptional agonism
same,% inhibition p273-PPARγ,"[2]; 20μM, 20 µM",77%
same,inhibition at 2 µM,"[2]; read-out: % inhibition p273-PPARγ, 2μM",25%
same,concentration at 2 h,"[1]; C57BL/6, mouse, plasma, po, 40 mg.kg−1",70 µM
same,RNA-seq differential gene expression,3T3-L1 cells,very modest regulation of only a small subset of PPARγ controlled genes
same,"adipogenic activity (lipid formation, aP2 and cd36 expression)","3T3-L1 cells; differentiated 3T3-L1 cells, 1μM, six days",minimal adipogenic activity
same,PPARγ interaction with coactivator NR box peptides p300 and SRC1–2,His-PPARγ,no enhanced interaction
same,PPARγ interaction with corepressor peptides NCOR1–3 and SMRT-2,His-PPARγ,increased
MRL24,PPARγ interaction with coactivator NR box peptides p300 and SRC1–2,His-PPARγ,enhanced the association
same,PPARγ interaction with corepressor peptides NCOR1–3 and SMRT-2,His-PPARγ,facilitated dissociation
same,inhibition of p273-PPARγ compared with Rosi,[3],"More potent than Rosi to inhibit p273 ([Choi et al., 2010])"
LTERHKILHRLLQEGSPSD [SRC1–2 NR box peptide],binding result,PPARγ LBD,binds
